Assay results: ChEMBL document CHEMBL5724801, “EUbOPEN Chemogenomics Library - Multiplex” (2024)
“And” between values parts separate entries of the source, which are not always exact repeats. Equal values may be shown once.

Test system: U2OS
Assay: Multiplex assay against U2OS
Format: toxicity, cell-based
Details: human
How it was run: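 On a CQ1 microscope at 37°C and 5% CO2, live cells were imaged after compound addition. They had been stained at seeding with Hoechst33342, BioTracker Green Microtubule Cytoskeleton Dye, MitoTracker Red and Annexin V Alexa Fluor 680. CellPathfinder machine-learning gating assigned cells to Hoechst high-intensity objects or normal cells, normal cells to healthy, pyknosed or fragmented nuclei, and pyknosed cells to mitotic or apoptotic. Tubulin, mitochondrial-mass and membrane-permeability phenotypes are per cents of healthy-nucleus cells.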

[1] = 12 h, 1 µM, compound concentration 1 uM
[2] = 12 h, 10 µM, compound concentration 10 uM
[3] = 24 h, 1 µM, compound concentration 1 uM
[4] = 24 h, 10 µM, compound concentration 10 uM
[5] = 48 h, 1 µM, compound concentration 1 uM
[6] = 48 h, 10 µM, compound concentration 10 uM

In the case of `N#Cc1ccnc(Nc2cc(C3CCN(C4COC4)CC3)cc(N3CCC(F)(F)C3)n2)c1`, the “Population Apoptotic (%)” value [1] was 40.82% and 36.11%, the “Population Fragmented Nuclei (%)” value [1] was 3.13% and 0.79% and the “Population Healthy Nuclei (%)” value [1] was 84.07% and 70.87%. For the same compound, the “Population Hoechst High Intensity Objects (%)” value [1] was 0%, the “Population Membrane Permeable-Phenotype (%)” value [1] was 3.11% and 2.22% and the “Population Mitochondria Different-Phenotype (%)” value [1] was 0.62% and 8.89%. The “Population Mitotic Cells (%)” value [1] was 59.18% and 63.89%, the “Population Normal (%)” value [1] was 100% and the “Population Pyknosed Nuclei (%)” value [1] was 12.79% and 28.35%. For the same compound, the “Population Tubulin-Different-Phenotype (%)” value [1] was 4.35% and 2.22%, the “Population Apoptotic (%)” value [2] was 46.67% and 38.95% and the “Population Fragmented Nuclei (%)” value [2] was 9.07% and 13.15%. The “Population Healthy Nuclei (%)” value [2] was 64.38% and 42.25%, the “Population Hoechst High Intensity Objects (%)” value [2] was 0% and the “Population Membrane Permeable-Phenotype (%)” value [2] was 7.56% and 17.78%. The “Population Mitotic Cells (%)” value [2] was 53.33% and 61.05%, the “Population Normal (%)” value [2] was 100% and the “Population Pyknosed Nuclei (%)” value [2] was 26.55% and 44.6%. The “Population Tubulin-Different-Phenotype (%)” value [2] was 73.88% and 62.22%, the “Total Cell Count” value [2] was 452 and 213 and the “Population Apoptotic (%)” value [3] was 47.06% and 53.12%. The “Population Fragmented Nuclei (%)” value [3] was 3.81% and 2.05%, the “Population Healthy Nuclei (%)” value [3] was 82.57% and 76.03% and the “Population Hoechst High Intensity Objects (%)” value [3] was 0%. For the same compound, the “Population Membrane Permeable-Phenotype (%)” value [3] was 2.18% and 6.31%, the “Population Mitochondria Different-Phenotype (%)” value [3] was 0.49% and 8.11% and the “Population Mitotic Cells (%)” value [3] was 52.94% and 46.88%. For the same compound, the “Population Normal (%)” value [3] was 100%, the “Population Pyknosed Nuclei (%)” value [3] was 13.63% and 21.92% and the “Population Tubulin-Different-Phenotype (%)” value [3] was 2.67% and 3.6%. For the same compound, the “Population Apoptotic (%)” value [4] was 51.37% and 67.97%, the “Population Fragmented Nuclei (%)” value [4] was 11.21% and 9% and the “Population Healthy Nuclei (%)” value [4] was 50.11% and 30.33%. The “Population Hoechst High Intensity Objects (%)” value [4] was 0% and 0.47%, the “Population Membrane Permeable-Phenotype (%)” value [4] was 6.75% and 10.94% and the “Population Mitochondria Different-Phenotype (%)” value [4] was 21.94% and 51.56%. The “Population Mitotic Cells (%)” value [4] was 48.63% and 32.03%, the “Population Normal (%)” value [4] was 100% and 99.53% and the “Population Pyknosed Nuclei (%)” value [4] was 38.69% and 60.66%. For the same compound, the “Population Tubulin-Different-Phenotype (%)” value [4] was 58.65% and 40.62%, the “Total Cell Count” value [4] was 473 and 212 and the “Population Apoptotic (%)” value [5] was 55.7% and 66.67%. The “Population Fragmented Nuclei (%)” value [5] was 3.56% and 4.98%, the “Population Healthy Nuclei (%)” value [5] was 85.19% and 78.61% and the “Population Hoechst High Intensity Objects (%)” value [5] was 0.14% and 0%. The “Population Membrane Permeable-Phenotype (%)” value [5] was 1.84% and 5.06%, the “Population Mitochondria Different-Phenotype (%)” value [5] was 0.67% and 6.33% and the “Population Mitotic Cells (%)” value [5] was 44.3% and 33.33%. The “Population Normal (%)” value [5] was 99.86% and 100%, the “Population Pyknosed Nuclei (%)” value [5] was 11.25% and 16.42% and the “Population Tubulin-Different-Phenotype (%)” value [5] was 3.01% and 2.53%. The “Population Apoptotic (%)” value [6] was 68.72% and 75.36%, the “Population Fragmented Nuclei (%)” value [6] was 9.35% and 11.35% and the “Population Healthy Nuclei (%)” value [6] was 37.83% and 28.38%. For the same compound, the “Population Hoechst High Intensity Objects (%)” value [6] was 0.22% and 0%, the “Population Mitochondria Different-Phenotype (%)” value [6] was 37.93% and 24.62% and the “Population Mitotic Cells (%)” value [6] was 31.28% and 24.64%. The “Population Normal (%)” value [6] was 99.78% and 100%, the “Population Pyknosed Nuclei (%)” value [6] was 52.83% and 60.26% and the “Population Tubulin-Different-Phenotype (%)” value [6] was 56.9% and 30.77%. The “Total Cell Count” value [6] was 461 and 229.
`Cc1cc(Nc2ncc(Cl)c(Nc3ccccc3S(=O)(=O)C(C)C)n2)c(OC(C)C)cc1C1CCNCC1` [CERITINIB] was tested, and the “Population Apoptotic (%)” value [1] was 28.57% and 18.75%, the “Population Fragmented Nuclei (%)” value [1] was 3.31% and 3.57% and the “Population Healthy Nuclei (%)” value [1] was 78.68% and 58.33%. For the same compound, the “Population Hoechst High Intensity Objects (%)” value [1] was 0%, the “Population Membrane Permeable-Phenotype (%)” value [1] was 17.76% and 17.35% and the “Population Mitotic Cells (%)” value [1] was 71.43% and 81.25%. For the same compound, the “Population Normal (%)” value [1] was 100%, the “Population Pyknosed Nuclei (%)” value [1] was 18.01% and 38.1% and the “Population Tubulin-Different-Phenotype (%)” value [1] was 40.65% and 72.45%. The “Total Cell Count” value [1] was 272 and 168, the “Population Apoptotic (%)” value [2] was 77.85% and 68.91% and the “Population Fragmented Nuclei (%)” value [2] was 0.93% and 0.8%. For the same compound, the “Population Healthy Nuclei (%)” value [2] was 3.43% and 4%, the “Population Hoechst High Intensity Objects (%)” value [2] was 0% and the “Population Membrane Permeable-Phenotype (%)” value [2] was 36.36% and 80%. The “Population Mitochondria Different-Phenotype (%)” value [2] was 0%, the “Population Mitotic Cells (%)” value [2] was 22.15% and 31.09% and the “Population Normal (%)” value [2] was 100%. The “Population Pyknosed Nuclei (%)” value [2] was 95.64% and 95.2%, the “Population Tubulin-Different-Phenotype (%)” value [2] was 72.73% and 60% and the “Total Cell Count” value [2] was 321 and 125. The “Population Apoptotic (%)” value [3] was 29.58% and 27.12%, the “Population Fragmented Nuclei (%)” value [3] was 2.58% and 2.73% and the “Population Healthy Nuclei (%)” value [3] was 77.08% and 65.03%. For the same compound, the “Population Hoechst High Intensity Objects (%)” value [3] was 0.29% and 0%, the “Population Membrane Permeable-Phenotype (%)” value [3] was 4.09% and 6.72% and the “Population Mitotic Cells (%)” value [3] was 70.42% and 72.88%. For the same compound, the “Population Normal (%)” value [3] was 99.71% and 100%, the “Population Pyknosed Nuclei (%)” value [3] was 20.34% and 32.24% and the “Population Tubulin-Different-Phenotype (%)” value [3] was 29% and 47.06%. The “Total Cell Count” value [3] was 350 and 183, the “Population Apoptotic (%)” value [4] was 83.51% and 81.55% and the “Population Fragmented Nuclei (%)” value [4] was 1.89% and 2.42%. The “Population Healthy Nuclei (%)” value [4] was 6.6% and 14.52%, the “Population Hoechst High Intensity Objects (%)” value [4] was 0% and the “Population Membrane Permeable-Phenotype (%)” value [4] was 23.81% and 50%. For the same compound, the “Population Mitochondria Different-Phenotype (%)” value [4] was 9.52% and 5.56%, the “Population Mitotic Cells (%)” value [4] was 16.49% and 18.45% and the “Population Normal (%)” value [4] was 100%. The “Population Pyknosed Nuclei (%)” value [4] was 91.51% and 83.06%, the “Population Tubulin-Different-Phenotype (%)” value [4] was 71.43% and 33.33% and the “Total Cell Count” value [4] was 318 and 124. For the same compound, the “Population Apoptotic (%)” value [5] was 50% and 61.97%, the “Population Fragmented Nuclei (%)” value [5] was 3.8% and 3.81% and the “Population Healthy Nuclei (%)” value [5] was 77.4% and 62.38%. For the same compound, the “Population Hoechst High Intensity Objects (%)” value [5] was 0.2% and 0%, the “Population Membrane Permeable-Phenotype (%)” value [5] was 1.55% and 4.58% and the “Population Mitotic Cells (%)” value [5] was 50% and 38.03%. The “Population Normal (%)” value [5] was 99.8% and 100%, the “Population Pyknosed Nuclei (%)” value [5] was 18.8% and 33.81% and the “Total Cell Count” value [5] was 501 and 210. The “Population Apoptotic (%)” value [6] was 89.1% and 93.88%, the “Population Fragmented Nuclei (%)” value [6] was 2.94% and 5.04% and the “Population Healthy Nuclei (%)” value [6] was 46.08% and 53.78%. The “Population Hoechst High Intensity Objects (%)” value [6] was 0%, the “Population Mitochondria Different-Phenotype (%)” value [6] was 7.09% and 10.94% and the “Population Mitotic Cells (%)” value [6] was 10.9% and 6.12%. The “Population Normal (%)” value [6] was 100%, the “Population Pyknosed Nuclei (%)” value [6] was 50.98% and 41.18% and the “Population Tubulin-Different-Phenotype (%)” value [6] was 46.1% and 31.25%. For the same compound, the “Total Cell Count” value [6] was 306 and 119.
